Measured values published in ChEMBL document CHEMBL4513216, “Probing the Open Global Health Chemical Diversity Library for Multistage-Active Starting Points for Next-Generation Antimalarials” (ACS Infect Dis, 2020).

Experiment: Toxicity liver stage against HepG2, at 10uM
Type: cell-based
Parameters: test concentration 10 uM, cell line HepG2-A16-CD81EGFP
Conditions: human, HepG2-A16-CD81EGFP cells; read-out: INHIBITION
Procedure, shortened: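 Uninfected HepG2-A16-CD81EGFP cells, 3 × 10^3 per well, 1536-well, plated on prespotted compound at 10 μM final, parasite-free screening media added to match infected plates; puromycin 10 μM positive, DMSO 0.5% negative; run in parallel with 48 h PbLuc assay at 37 °C, 5% CO2; viability by CellTiter-Glo luminescence, normalized to controls.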

Row | Compound | cytotoxicity at 10 µM
1 | CC(C)Cc1nc(OCC(N)=O)c(C#N)c2c1CCCC2 | -9.53%
2 | COc1ccc(-c2csc3c2c(N)nc(=O)n3CCN(C)C)cc1 | -49.9%
3 | CC(C)Nc1nc2c(c(N(C)C)n1)CCN(C(=O)c1cc[nH]n1)CC2 | 6.59%
4 | CSc1nc2ncc3c(=O)n(CCN4CCCCC4)ccc3n2n1 | 5.23%
5 | Cc1ccc(N2CCN(C(=O)COc3nccc(C)n3)CC2)nn1 | -25.1%
6 | CN(C)C(=O)C1CCCN(C(=O)c2ccccc2-n2cc(CN)cn2)C1 (centres undefined) | 11.6%
7 | Cc1cc(CCC(=O)O)nc(C2CCCN2c2ccnc(C)n2)n1 (centres undefined) | -8.12%
8 | Cc1cc(CN(C)Cc2ncc(-c3ccccc3)o2)no1 | -13.8%
9 | CCOCCNC(=O)c1cnc(Sc2nccn2C)c(Cl)c1 | -44.6%
10 | CCN(C)S(=O)(=O)N1CCC(C(O)c2ccc(F)cc2)CC1 (centres undefined) | -22%
11 | O=S(=O)(c1ccc(Cl)s1)N1CCCC(c2ncc[nH]2)C1 (centres undefined) | 6.68%
12 | O=C1CCCN1CCCN1CCCCC1Cn1cncn1 (centres undefined) | -0.358%
13 | COc1ccc(-c2nc(CCNC(=O)NC3CCC(O)CC3)co2)cc1 (centres undefined) | 7.66%
14 | CC(C)COc1cncc(N2CCCN(c3ncccn3)CC2)n1 | -2.38%
15 | COCc1cc(N(C)Cc2ncnn2C)nc(C(C)(C)C)n1 | 6.39%
16 | COc1ccc2c(c1)CCCN2C(=O)CN1CCOC(C)C1 (centres undefined) | 2.59%
17 | COCC(=O)N1CCN(C(=O)C2(c3ccc(C)c(OC)c3)CC2)CC1 | -8.19%
18 | CNS(=O)(=O)c1cccc(C(C)NCc2cccc(O)c2)c1 (centres undefined) | 1.14%
19 | O=C(NCc1nnc2n1CCC2)N(Cc1ccc(F)cc1)C1CC1 | -5.31%
20 | CCOc1cc(C)nc(N2CCN(Cc3nccn3CC)CC2)n1 | -3.81%
21 | CSCC(CCO)NC(=O)Nc1cc(F)ccc1C (centres undefined) | -1.8%
22 | COc1cc(OC)cc(C2(O)CCN(Cc3ncc(C)o3)CC2)c1 | 17%

Row | Compound | cytotoxicity at 10 µM
23 | CCNc1ncc(C(=O)Nc2nnc(N3CCCCC3)[nH]2)s1 | -12.4%
24 | CN(Cc1ccc(C#N)cc1)Cn1nccc1-c1cccnc1 | 8.4%
25 | CCN(C)S(=O)(=O)NCC1(c2ccccc2Br)CC1 | 1.22%
26 | Cc1cccc(N2N=C(C(=O)NC(C)Cn3cccn3)CCC2=O)c1 (centres undefined) | 0.479%
27 | CCN1CCC(NC(=O)Cc2csc(C(C)(C)C)n2)CC1 | -16.3%
28 | CC(C)c1nnc(NC(=O)Cc2ccc(F)cc2)[nH]1 | -8%
29 | NC(=O)[C@@H]1Cc2ccccc2CN1S(=O)(=O)N1CCCCC1 | 3.33%
30 | Cn1cnnc1C1CCN(C(=O)c2cc(-c3ccccc3)on2)CC1 | 3.77%
31 | Cc1noc(CS(=O)(=O)C(C)C(=O)N(C)c2ccccc2)n1 (centres undefined) | 9.26%
32 | CC(OCC1CC1)C(=O)Nc1ncccc1I (centres undefined) | 12.1%
33 | CN(C(=O)Cn1nnnc1C(C)(C)C)c1ccccc1 | -48.4%
34 | CN(C)C(C(=O)Nc1nccs1)c1c(F)cccc1Cl (centres undefined) | -44.4%
35 | CCN(Cc1noc(CC(C)C)n1)Cc1ccccc1Cl | -50.6%
36 | CC(C)Nc1ncnc2c1CCN(C(=O)NCc1cccc(F)c1)CC2 | -110%
37 | CC(=O)N1CCO[C@@H]2CN(S(=O)(=O)C3CC3)C[C@@H]2C1 | -104%
38 | CCN(C(=O)c1ccc2nnc(C3CCN(C(C)=O)C3)n2c1)C(C)C (centres undefined) | -107%
39 | CC(=O)N1CCC(c2nnc3ccc(C(=O)NCC(C)C)cn23)C1 (centres undefined) | -108%
40 | COc1nn(C)c2c1CCCN(C(=O)c1cscn1)C2 | -97.2%
41 | O=C(Cc1ccccc1)N1CCC2(CC1)CN(c1ncccn1)CCO2 | -72.3%
42 | COCC(=O)N1C[C@H]2CN(Cc3cccc(F)c3)C(=O)[C@H]2C1 | -83.5%
43 | CC(=O)N1CCC2(CCN(C(=O)c3ccc(Cl)c(C(F)(F)F)c3)C2)C1 (centres undefined) | -85.8%
44 | COCCC(=O)N1CCn2c(COCC3CC3)cnc2C1C (centres undefined) | 4.17%

Row | Compound | cytotoxicity at 10 µM
45 | O=C(CO)N1CCc2onc(Cn3cccn3)c2C1 | 0.436%
46 | COc1ccc(CCN2C(=O)O[C@@H]3CN(C)C[C@@H]32)cc1 | -2%
47 | CN(C)CCNC(=O)CCC1CCN(C(=O)c2ccc(Cl)cc2O)CC1 | -11.7%
48 | Cc1ccc(-c2nc(CN3C[C@@H](C)NC[C@@H]3C)c(C)o2)s1 | -11.7%
49 | Cc1cc(N2CCN(Cc3ccsc3)C(CCO)C2)nc(N)n1 (centres undefined) | -7.3%
50 | COCCn1cncc1CN1CCC(C(C)=O)(c2ccccc2)CC1 | 1.92%
51 | CCn1cnnc1CN(C)Cc1nc(-c2cc(OC)ccc2F)oc1C | -1.32%
52 | Cc1ccc(OCC2CCCN(CC3CCOCC3)C2)cc1 (centres undefined) | 16.1%
53 | CC(=O)c1ccc(N2CCCC(CO)(Cc3ccccc3F)C2)nc1 (centres undefined) | 8.59%
54 | COc1ccc(C(=O)C2CCCN(c3nccc(N)n3)C2)c(C)c1 (centres undefined) | 5.67%
55 | COc1ccnc(N2CCC(=O)N(CC3CC3)C(C(C)C)C2)n1 (centres undefined) | 1.73%
56 | O=C(CCN1CCCO1)NC1CCCN(CC2CCCCC2)C1 (centres undefined) | 7.3%
57 | CC1(c2ccccc2)CCCN(Cc2cncn2C2CC2)C1 (centres undefined) | -1.06%
58 | NC(=O)COc1ccc(CN2CCC(O)(CN3CCCCC3)C2)cc1Cl (centres undefined) | -1.73%
59 | COc1ccc(Oc2ncccc2C(N)=O)cc1CN1CCCC1 | 0.0453%
60 | NCCc1cccc(CN2CCN(c3cccc(Cl)c3)C(=O)C2)c1 | -5.29%
61 | C1CCC(CNC2CCSCC2)(N2CCOCC2)CC1 | -14.5%
62 | CC(Nc1nccc(CCC(F)(F)F)n1)c1nc(-c2ccncc2)no1 (centres undefined) | 4.74%
63 | CCc1nc(C)sc1CNC1CCN(Cc2ccccc2)C1 (centres undefined) | -31.7%
64 | Cc1cc2nc(C(C)C)cc(NC(C)c3nncn3C3CCCC3)n2n1 (centres undefined) | 8.91%
65 | Cc1ccc(C(C(=O)N(C)CCc2cn[nH]c2)N(C)C)cc1 (centres undefined) | 0.0341%
66 | CCCn1ccnc1-c1nccn1CCn1cnnc1 | -3.53%

Row | Compound | cytotoxicity at 10 µM
67 | c1cnc(N2CCN(CCn3ccnc3-c3ccncc3)CC2)nc1 | -3.25%
68 | Cc1ccc(CN(C)c2nccc(-c3cn(C)nc3C)n2)o1 | 4.17%
69 | CC(C)CN1CCCC1c1ccc(C(=O)Nc2ccc3[nH]nnc3c2)s1 (centres undefined) | 19.1%
70 | COC(=O)CC1C(=O)NCCN1c1nc2c(s1)c(C)nn2C (centres undefined) | -7.36%
71 | Cc1nc(CCN)cc(N2CCCN(C(=O)c3ccco3)CC2)n1 | 1.24%
72 | Cc1ccnn1CC(=O)N(C)Cc1cnn(-c2ccccc2)c1 | 9%
73 | Cc1nc(N2CCC(O)(c3ccc(F)cc3)CC2)c2c(C)nn(C)c2n1 | -0.503%
74 | CN(C)c1nc2c(c(=O)[nH]1)CCN(C(=O)c1c[nH]c(=O)c(Cl)c1)C2 | 6.32%
75 | CSc1ccc(CN(C(=O)c2cc(C)[nH]c(=O)c2)C2CC2)cc1 | -49.5%
76 | CCCN1CCN(Cc2cc(Cl)cc(Cl)c2)[C@H]2CS(=O)(=O)C[C@H]21 | -2.45%
77 | COCCN(C)C[C@H]1C[C@H](CO)CN(C(=O)c2ccc(=O)n(C)c2)C1 | -1.06%
78 | O=C(NCc1cc2ccccc2s1)c1cc(CN2CCCC(O)C2)on1 (centres undefined) | -40%
79 | Cc1nc(-c2ncc(C(=O)NCCNc3ncccc3C)c(O)n2)cs1 | -0.153%
80 | O[C@@H]1CN(c2noc(C3CC3)n2)CC[C@H]1c1ccc2ccccc2c1 | 5.11%
81 | COc1ccc(-c2ccccc2CCN)c(OC)c1OC | 2.79%
82 | COCCCNCc1cc(O)c2cc(C)cc(C)c2n1 | -6.31%
83 | CC1CNC(=O)CCN1Cc1cc(O)c2cccc(F)c2n1 (centres undefined) | -4.5%
84 | Cc1cnn(C2CN(Cc3nc(-c4ccccn4)no3)C2)c1 | 3.24%
85 | CCc1nnc2n1CCN(Cc1cccc3c1OCCO3)C2 | -7.42%
86 | COc1cccc(C(NCc2ccc(SC)cc2)c2nccn2C)c1 (centres undefined) | -5.54%
87 | O=C(CC1C=CCC1)Nc1ncn(CC(=O)N2CCCCCC2)n1 (centres undefined) | -3.72%
88 | CC(c1nc(C2CC2)no1)N1CCN(Cc2noc(C3CC3)n2)CC1 (centres undefined) | 4.63%

Row | Compound | cytotoxicity at 10 µM
89 | Cn1cnnc1C1CCCN(C(=O)NCc2cc[nH]n2)C1 (centres undefined) | -6.73%
90 | O=C1COc2cc(C(=O)NS(=O)(=O)c3ccccc3F)ccc2N1 | -4.79%
91 | Cc1cnn(CCNCc2ccccc2C#N)c1 | -9.14%
92 | CC(O)CN1CCN(C(=O)c2ccc(N(C)C)nn2)CC1 (centres undefined) | -13.4%
93 | O=C(c1ccc(Cl)o1)N1CCCN(Cc2cscn2)CC1 | -1.08%
94 | Cc1cccc(CNc2cc(C3CCCNC3)ccn2)n1 (centres undefined) | 3.81%
95 | CCn1c(CN2CCCC(O)(c3ccc(F)cc3)CC2)cnc1SC (centres undefined) | -0.466%
96 | COc1ccc(F)c(CN2CCC(c3cc(O)nc(C)n3)C2)c1 (centres undefined) | 5.61%
97 | Cc1noc(C)c1CN1C[C@@H]2COC[C@H](C(=O)N3CCCCO3)[C@@H]2C1 | -1.98%
98 | c1ccc(COC[C@H]2CC[C@H]3[C@H](CCN3Cc3ccccn3)O2)nc1 | -84.7%
99 | Fc1cccc(N2C[C@H]3CCN(c4cccnc4)C[C@H]3C2)c1 | 15.4%
100 | O=C(NCc1cnc2n1CCN(CC1CCOCC1)C2)c1ccno1 | -101%
101 | CCC1=N[C@@]2(CC[C@@H]3CN(Cc4ccc(Cl)cc4)C[C@@H]32)C(=O)N1C | 1.98%
102 | CNC(=O)[C@H]1C[C@@H]2CN(S(=O)(=O)c3cccc(C)c3)C[C@@H]2N1C | 1.59%
103 | CN(C)c1nc(N2CCCC2)nc2c1CCN(Cc1nccn1C)CC2 | -97.2%
104 | OC1(Cn2ccc3ncccc32)CCN(Cc2ccccn2)CC1 | 5.33%
105 | O=C(Cc1ccc(F)cc1)N1CCn2cc(Cn3cccn3)nc2C1 | 4.58%
106 | O=C([C@H]1C[C@H]2OCC[C@H]2N(CC2CCOCC2)C1)N1CCCCO1 | -73.9%
107 | CCOC(=O)N1CCc2ccccc2C12CCNCC2 | 1.15%
108 | CN(Cc1cccnc1)C1CC2(CCN(Cc3ccccn3)CC2)C1 | -84%
109 | COc1ccc2c(c1)sc(=NC(=O)CSCC(=O)Nc1nccs1)n2C | -8.36%
